Screens (PubChem)
Sampled rows, rich in hits. Any-hit rate of the full collection: about 1.5%.
CXCR6 block – inhibitors of human CXCR6 receptor. O00574. AID 602244. CHO-K1 PathHunter CXCR6 beta-arrestin, luminescence. inhibition, % at 20 µM. 0.36% of 360,000 active; in the data active = inhibition above about 34%, passing the limit was not always enough;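 also: antagonist mode with CXCL16 agonist at 10 nM final; 0% = 10 nM CXCL16 with DMSO and 100% = unstimulated wells without agonist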
APJ antag – blocks the human apelin receptor APJ; P35414; CHO-K1 APJ beta-arrestin complementation, luminescence; inhibition, % at 20 µM; 0.32% of 330,000 active;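 active = inhibition above about 40% at 20 µM, limit read from the data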;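 also: cells challenged with 10 nM apelin-13 agonist together with compound; plate controls were apelin-13 plus DMSO wells for no effect and DMSO wells lacking apelin-13 for full effect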
APJ agonist – activates the human apelin receptor APJ. P35414. CHO-K1 APJ PathHunter beta-arrestin, luminescence; 0% DMSO wells, 100% apelin. activation, % at 20 µM. 0.11% of 330,000 active. AID 2520;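 active = activation more than six SD over the plate average, tested at 20 µM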;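 also: 0% = DMSO alone and 100% = apelin-13 at 10 nM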
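system = engineered CHO-K1 APJ arrestin reporter cells | input = 1000 cells per well | timing = overnight seeding, 90 min compound at 25 °C, 1 h detection | measured by = enzyme-fragment complementation luminescence | read-out = beta-arrestin recruitment to APJ as agonist activity, luminescent signal | control set = negative DMSO alone, positive Apelin-13 at 10 nM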
CCR6 antag – CCR6 (human) receptor antagonism. 0.49% of 340,000 active. CHO-K1 CCR6 PathHunter beta-arrestin, luminescence, CCL20-stimulated. P51684. AID 493098. inhibition, % at 20 µM;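 active = compounds whose inhibition of the agonist-driven luminescence signal at 20 µM reaches about 50%, limit read from the data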;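 also: cells stimulated with CCL20 at 14 nM final; plate controls were DMSO with CCL20 for no effect and DMSO without agonist for full effect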
Target sequence (P51684 whole entry, looked up): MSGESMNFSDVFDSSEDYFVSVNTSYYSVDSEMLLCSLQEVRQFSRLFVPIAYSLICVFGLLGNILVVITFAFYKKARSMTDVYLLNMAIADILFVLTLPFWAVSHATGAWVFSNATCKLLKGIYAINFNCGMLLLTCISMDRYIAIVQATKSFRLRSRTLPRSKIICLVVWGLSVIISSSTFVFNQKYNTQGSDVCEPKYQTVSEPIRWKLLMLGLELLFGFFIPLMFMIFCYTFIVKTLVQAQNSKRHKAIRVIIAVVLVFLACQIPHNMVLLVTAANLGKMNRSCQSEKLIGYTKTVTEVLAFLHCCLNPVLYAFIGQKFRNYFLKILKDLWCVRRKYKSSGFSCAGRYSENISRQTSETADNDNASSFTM
EBI2 antag – EBI2 (human) antagonism; 0.81% of 360,000 active; EBI2 beta-arrestin recruitment, luminescence, 7a,25-OHC stimulated; inhibition, % at 5 µM; P32249; AID 651636; in the data active = inhibition above about 38%;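 also: enzyme fragment complementation signal reports receptor beta-arrestin coupling in cells; 0% = agonist plus DMSO wells and 100% = wells without agonist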
EBI2 conf – EBI2 (human) antagonism, single concentration confirmation | shares compounds with EBI2 antag | EBI2 beta-arrestin luminescence, 7a,25-OHC antagonism | inhibition, % at 5 µM | 29% of 2,400 active | AID 651997;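 active = inhibition of at least 50%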
EBI2 ag – counter-screen for EBI2 antagonists: EBI2 agonist activity. shares compounds with EBI2 antag. 2,400 tested, under 10 active. EBI2-expressing cells, agonist mode, luminescence, 60 min; 0% vehicle, 100% 7α,25-dihydroxycholesterol control. activation, % at 5 µM;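 active = activation of at least 50%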
bGal counter – counter-screen for EBI2 antagonists: E. coli beta-galactosidase inhibition. shares compounds with EBI2 antag. purified beta-galactosidase, luminescent Galacton Star, 15 min. inhibition, % at 5 µM. 1% of 2,400 active;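 active = replicate-average signal at least 3 plate SD below neutral wells, shown as high inhibition, flagging enzyme-inhibiting false positives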;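 also: 0% = DMSO wells with enzyme and 100% = wells lacking enzyme; higher means stronger loss of beta-gal luminescence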
* hit, by the source's call; · = no result given.

SMILES	CXCR6 block	APJ antag	APJ agonist	CCR6 antag	EBI2 antag	EBI2 conf	EBI2 ag	bGal counter
O=C(c1ccc(F)cc1)C1CCN(C(=O)c2ccc(Cl)cc2)CC1	-7	·	·	19	83*	54*	0	-12
Cc1ccc(/C=N/Nc2ccc3c(C(F)(F)F)cc(C(F)(F)F)nc3n2)cc1	10	15	-2	10	55*	40	2	4
Cc1ccc(-c2nc3ccc(C)cn3c2Cc2cccc(F)c2)cc1	28	·	·	·	43*	46	-2	-14
Cc1ccccc1Oc1nc2c(C)cccn2c(=O)c1/C=C(\C#N)C(=O)Nc1c(C)n(C)n(-c2ccccc2)c1=O	-1	-15	-1	13	65*	61*	1	10
Cc1oc2ccc(O)cc2c1C(=O)c1ccc([N+](=O)[O-])cc1	-26	-48	10	2	-17	·	·	·
CCN(CC)C(=O)CSc1nnc(SC(C)C(=O)NC2CC2)s1 (stereo unspecified)	1	-12	0	-9	-10	·	·	·
Cc1cc(Br)ccc1OCC(=O)NNC(=O)CCc1ccccc1	11	27	-4	11	4	·	·	·
CCn1c(SCc2ccccc2Cl)nc2nc3c(cc2c1=O)CCCC3	20	·	·	23	57*	41	0	3
CCc1ccc(C(=O)NNc2ccc(F)cc2)cc1	14	30	-8	16	5	·	·	·
COc1ccc(/C=C2\SC(N3CCCCC3)=NC2=O)cc1	0	21	1	5	54*	30	5	5
O=C1NN=C(c2ccc(Cl)cc2)CC1c1cccc(Br)c1 (stereo unspecified)	-10	-5	-2	15	29	·	·	·
COc1ccc(S(=O)(=O)N2CCC(C(=O)NCc3ccncc3)CC2)cc1	-7	-7	1	9	-12	·	·	·
CCc1ccc(N2CC(C(=O)Nc3ccc(S(=O)(=O)NCC4CCCO4)cc3)CC2=O)cc1 (stereo unspecified)	5	7	-2	0	60*	64*	-2	-17
O=C(c1ccc(Br)cc1)N1CCC(C(=O)N2CCN(Cc3ccccc3)CC2)CC1	0	14	0	-4	63*	37	1	10
Cc1nnc(SC(C)C(=O)NCC2CCCO2)s1 (stereo unspecified)	5	2	-4	1	0	·	·	·
O=C(COc1cc(F)ccc1[N+](=O)[O-])Nc1ccc(N2CCCCC2)cc1	-2	-18	-3	10	1	·	·	·
CCN(CC(=O)NCc1ccc(Cl)cc1)C(=O)CSc1ccc(Br)cc1	4	5	0	-2	68*	35	0	5
CC(C(=O)NCCS(=O)(=O)c1ccc(Br)cc1)S(=O)(=O)c1ccc(Cl)cc1 (stereo unspecified)	5	-1	-1	-2	2	·	·	·
O=C(c1ccc(Cl)cc1)c1oc2ccccc2c1CS(=O)c1ccc(Cl)cc1 (stereo unspecified)	6	14	-6	6	52*	51*	0	3
COc1cc(C(C)n2nnc3ccccc32)ccc1O (stereo unspecified)	-3	·	·	·	-7	·	·	·
COc1ccc(-c2cn(Cc3ccc(C(=O)NCc4ccc(C)cc4)cc3)c(C(C)N)n2)cc1 (stereo unspecified)	8	9	-2	-10	54*	5	1	-2
CN(Cc1ccccc1)C(=O)[C@@H]1CCCN1C(=O)[C@@H]1CCCN1C(=O)c1ccc(Cl)cc1	-8	·	·	·	-8	·	·	·
COc1ccc(S(=O)(=O)N(C)C[C@@H]2OCc3cnnn3CCCC(=O)N([C@@H](C)CO)C[C@@H]2C)cc1	22	·	·	·	-14	·	·	·
CCOc1ccc(-c2cc(C(=O)Nc3cc(OC)c(OC)c(OC)c3)[nH]n2)c(C)c1	-4	·	·	·	-6	·	·	·
Cc1nc(C(=O)O)cc([N+](=O)[O-])c1C	-2	·	·	·	-10	·	·	·
COc1ccc(N2CCN(C(=O)c3cc4cc(Cl)ccc4[nH]3)CC2)cc1	-8	-25	0	-4	75*	59*	2	6
